Reference: ChEMBL document CHEMBL2151030, “Improving the solubility of a new class of antiinflammatory pharmacodynamic hybrids, that release nitric oxide and inhibit cycloxygenase-2 isoenzyme” (Eur J Med Chem, 2012)
Values after ≈ are worked out from the molar mass of the structure shown.

Assays:
Rattus norvegicus [1] = assay: Antiinflammatory activity in rat assessed as reduction of carrageenan-induced paw pressure at 40 mg/kg, po after 45 mins post carrageenan-challenge; format: functional; set-up: scale not given: the % may be the effect or the level left
In short: (§1)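 Rats (Sprague-Dawley or Wistar, 150-200 g) received intraplantar carrageenan 4 h before testing, then oral compound or CMC vehicle. Paw-pressure threshold read before treatment and at 15, 30, 45 and 60 min after treatment, compared with saline and carrageenan controls.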

Liver = assay: Induction of nitrite/nitrate production in Wistar rat liver homogenates at 1 mM; format: functional, tissue-based; settings: TDE = time-dependent effect
In short: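 Liver from male Wistar rats (250–350 g), perfused with cold buffer (pH 7.4), homogenized 1:5 w/v. Homogenate in K2HPO4/EDTA buffer pH 7.4 with 1 mM glutathione, NADH and NADPH at 37 °C; compound added from DMSO at 1 mM final. Aliquots at 5-120 min into H2SO4/KI; quantified against sodium nitrite calibration.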

Rattus norvegicus [2] = assay: Antiinflammatory activity in rat assessed as reduction of carrageenan-induced paw pressure at 20 mg/kg, po after 30 mins post carrageenan-challenge; format: functional; set-up: scale not given: the % may be the effect or the level left; in short: as §1
Mus musculus [3] = assay: Analgesic activity in Swiss albino mouse assessed as reduction of acetic acid-induced writhing at 42 nmol/kg, po after 5 mins; format: functional; set-up: scale not given: the % may be the effect or the level left
In short: (§2)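 Male Swiss albino mice (23-25 g), standard diet and water ad libitum, 23 ± 1 °C, 12 h light/dark cycle. Test compound given orally; 0.6% acetic acid (10 mL/kg) injected ip. Stretching movements counted for 10 min, beginning 5 min after administration.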

[4] = Solubility of the compound in PBS buffer at pH 7.4 by HPLC analysis; format: physicochemical
In short: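 20 mM DMSO stocks diluted 1:100 into 0.01 M PBS pH 7.4 in duplicate wells of a solubility filter plate, shaken 90 min at 300 rpm. Seven-point calibration standards from 1 to 200 μM.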

Rattus norvegicus [5] = assay: Antiinflammatory activity in rat assessed as reduction of carrageenan-induced oedema in right hind paw at 40 mg/kg, po after 4 hrs post carrageenan-challenge; format: functional; set-up: scale not given: the % may be the effect or the level left
In short: (§3)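 Sprague-Dawley or Wistar rats (150-200 g). Carrageenan injected intraplantar; oral treatment with test compound or CMC vehicle. Right hind paw volume measured 4 h after carrageenan and compared with saline- and carrageenan-treated controls.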

[6] = Solubility of the compound in simulated gastric fluid without pepsin at pH 1.5 by HPLC analysis; format: physicochemical
In short: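 Compound from 20 mM DMSO stock diluted 1:100 into 0.05 M simulated gastric fluid without pepsin (pH 1.5 with HCl), duplicate wells on a solubility filter plate, shaken 90 min at 300 rpm. Seven-point calibration standards from 1 to 200 μM.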

Rattus norvegicus [7] = assay: Antiinflammatory activity in rat assessed as reduction of carrageenan-induced paw pressure at 20 mg/kg, po after 45 mins post carrageenan-challenge; format: functional; set-up: scale not given: the % may be the effect or the level left; in short: as §1
Rattus norvegicus [8] = assay: Antiinflammatory activity in rat assessed as reduction of carrageenan-induced paw pressure at 40 mg/kg, po after 30 mins post carrageenan-challenge; format: functional; set-up: scale not given: the % may be the effect or the level left; in short: as §1
Rattus norvegicus [9] = assay: Antiinflammatory activity in rat assessed as reduction of carrageenan-induced paw pressure at 20 mg/kg, po after 60 mins post carrageenan-challenge; format: functional; set-up: scale not given: the % may be the effect or the level left; in short: as §1
Rattus norvegicus [10] = assay: Antiinflammatory activity in rat assessed as reduction of carrageenan-induced paw pressure at 40 mg/kg, po after 60 mins post carrageenan-challenge; format: functional; set-up: scale not given: the % may be the effect or the level left; in short: as §1
Rattus norvegicus [11] = assay: Antiinflammatory activity in rat assessed as reduction of carrageenan-induced oedema in right hind paw at 20 mg/kg, po after 4 hrs post carrageenan-challenge; format: functional; set-up: scale not given: the % may be the effect or the level left; in short: as §3
Rattus norvegicus [12] = assay: Antiinflammatory activity in rat assessed as reduction of carrageenan-induced paw pressure at 20 mg/kg, po after 15 mins post carrageenan-challenge; format: functional; set-up: scale not given: the % may be the effect or the level left; in short: as §1
Mus musculus [13] = assay: Analgesic activity in Swiss albino mouse assessed as reduction of acetic acid-induced writhing at 21 nmol/kg, po after 5 mins; format: functional; set-up: scale not given: the % may be the effect or the level left; in short: as §2
Rattus norvegicus [14] = assay: Antiinflammatory activity in rat assessed as reduction of carrageenan-induced paw pressure at 40 mg/kg, po after 15 mins post carrageenan-challenge; format: functional; set-up: scale not given: the % may be the effect or the level left; in short: as §1
Mus musculus [15] = assay: Analgesic activity in Swiss albino mouse assessed as reduction of acetic acid-induced writhing at 5.5 nmol/kg, po after 5 mins; format: functional; set-up: scale not given: the % may be the effect or the level left; in short: as §2
Mus musculus [16] = assay: Analgesic activity in Swiss albino mouse assessed as reduction of acetic acid-induced writhing at 18.4 nmol/kg, po after 5 mins; format: functional; set-up: scale not given: the % may be the effect or the level left; in short: as §2
[17] = target: T1, Prostaglandin G/H synthase 1 (Mus musculus) (UniProt P22437); assay: Inhibition of COX1-mediated PGE2 production in mouse J774 cells at 10 uM preincubated for 15 mins measured after 30 mins by radioimmunoassay relative to control; format: cell-based
T1 sequence (whole entry): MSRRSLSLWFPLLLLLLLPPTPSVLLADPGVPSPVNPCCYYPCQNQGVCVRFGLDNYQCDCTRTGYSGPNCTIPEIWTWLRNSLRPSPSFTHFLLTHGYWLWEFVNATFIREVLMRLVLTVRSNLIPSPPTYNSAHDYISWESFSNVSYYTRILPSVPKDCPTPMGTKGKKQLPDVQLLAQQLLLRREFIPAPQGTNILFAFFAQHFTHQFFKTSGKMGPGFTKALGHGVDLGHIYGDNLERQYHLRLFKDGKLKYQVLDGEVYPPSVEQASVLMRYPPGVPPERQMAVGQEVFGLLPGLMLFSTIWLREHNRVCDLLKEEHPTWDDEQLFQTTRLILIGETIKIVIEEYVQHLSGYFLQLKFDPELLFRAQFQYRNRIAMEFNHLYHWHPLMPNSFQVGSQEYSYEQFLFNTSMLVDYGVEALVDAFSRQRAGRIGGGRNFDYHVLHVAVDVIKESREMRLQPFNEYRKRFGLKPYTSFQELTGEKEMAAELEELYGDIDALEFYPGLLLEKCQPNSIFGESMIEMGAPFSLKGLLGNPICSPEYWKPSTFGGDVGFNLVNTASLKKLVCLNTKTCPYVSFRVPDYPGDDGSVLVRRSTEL
In short: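 Murine J774 macrophages in DMEM with 10% FBS, glutamine, HEPES, pyruvate and antibiotics, adhered 2 h at 37 °C in 5% CO2. Medium was refreshed, cells were pretreated with compound for 15 min, then given 15 μM arachidonic acid for 30 min at 37 °C. PGE2 in supernatant was measured by RIA as % inhibition versus control, triplicate wells, mean of three experiments.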

J774 = assay: Selectivity index, ratio of IC50 for COX1-mediated PGE2 production to IC50 for COX2-mediated PGE2 production in mouse J774 cells; format: cell-based
In short: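 Ratio of the COX-1 IC50 to the COX-2 IC50, both from PGE2 RIA in J774 cells. For COX-1, cells were given compound for 15 min, then 15 μM arachidonic acid for 30 min; lower concentrations (0.01–1 μM) were tested when warranted. For COX-2, cells were given LPS 10 µg/mL for 24 h with compound at 0.01–10 μM. IC50 came from a sigmoidal variable-slope fit.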

Aorta = assay: Vasorelaxant activity in Wistar rat endothelium-denuded thoracic aortic ring assessed as inhibition of KCl-induced contractile tone in presence of guanylate cyclase inhibitor ODQ; format: functional, tissue-based
In short: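 Male normotensive Wistar rats (250–350 g); thoracic aortic rings, endothelium removed by rubbing, removal confirmed by <10% relaxation to ACh (10 µM) in KCl (30 mM)-contracted rings. ODQ 1 µM incubated after confirmation; rings contracted with KCl 30 mM, then 3-fold increasing compound concentrations (1 nM–10 µM). Isometric tension; pIC50 from half reduction of KCl tone; mean ± SE, 6–10 experiments.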

[18] = target: T2, Prostaglandin G/H synthase 1 (Mus musculus, UniProt P22437); assay: Inhibition of COX1-mediated PGE2 production in mouse J774 cells preincubated for 15 mins measured after 30 mins by radioimmunoassay; format: cell-based
T2 sequence (P22437 whole entry): T1 sequence (whole entry)
In short: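 Murine J774 macrophages in DMEM/10% FBS, adhered 2 h at 37 °C. […] Supernatant PGE2 measured by RIA. Triplicate wells, mean of three experiments; IC50 by sigmoidal variable-slope fit.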

[19] = target: T3, Prostaglandin G/H synthase 2 (Mus musculus) (UniProt Q05769); assay: Inhibition of COX2-mediated PGE2 production in LPS-induced mouse J774 cells by radioimmunoassay relative to control; format: cell-based; set-up: concentration or dose not given beside the values; settings: concentration not given here
T3 sequence (whole entry): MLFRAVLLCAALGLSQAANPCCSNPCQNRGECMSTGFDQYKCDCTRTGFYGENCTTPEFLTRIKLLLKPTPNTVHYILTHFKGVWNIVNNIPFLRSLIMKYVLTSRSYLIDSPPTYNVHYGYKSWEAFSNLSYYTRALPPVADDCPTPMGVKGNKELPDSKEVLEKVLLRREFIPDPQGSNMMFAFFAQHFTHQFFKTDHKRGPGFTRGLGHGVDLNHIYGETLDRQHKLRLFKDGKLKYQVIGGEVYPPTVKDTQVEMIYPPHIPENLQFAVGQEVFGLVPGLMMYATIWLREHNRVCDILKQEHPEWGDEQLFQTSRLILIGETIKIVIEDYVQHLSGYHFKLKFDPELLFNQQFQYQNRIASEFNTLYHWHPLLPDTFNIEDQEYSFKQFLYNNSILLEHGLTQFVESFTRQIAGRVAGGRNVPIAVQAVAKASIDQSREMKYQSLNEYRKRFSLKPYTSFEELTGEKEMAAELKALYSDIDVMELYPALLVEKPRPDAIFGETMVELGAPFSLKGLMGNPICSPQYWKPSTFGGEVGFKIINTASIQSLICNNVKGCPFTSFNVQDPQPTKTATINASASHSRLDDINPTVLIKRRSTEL
In short: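 J774 cells, cultured as for the COX-1 assay, were stimulated 24 h with E. coli LPS (10 µg/mL) to induce COX-2, with or without compound at 0.01–10 μM. Supernatant PGE2 was measured by RIA as % inhibition versus control, triplicate wells, mean of three experiments. IC50 came from a sigmoidal variable-slope dose-response fit.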

Mus musculus [20] = assay: Analgesic activity in Swiss albino mouse assessed as reduction of acetic acid-induced writhing at 73.6 nmol/kg, po after 5 mins; format: functional; set-up: scale not given: the % may be the effect or the level left; in short: as §2
Mus musculus [21] = assay: Analgesic activity in Swiss albino mouse assessed as reduction of acetic acid-induced writhing at 36.8 nmol/kg, po after 5 mins; format: functional; set-up: scale not given: the % may be the effect or the level left; in short: as §2

**Q.** Which results are given for `Cc1c(CC(=O)OCCO[N+](=O)[O-])cc(-c2ccc(S(C)(=O)=O)cc2)n1-c1cccc(F)c1`?
**A.** Activity (Rattus norvegicus [1]): 60%; Activity (Liver): tde; Activity (Rattus norvegicus [2]): 35%; Activity (Mus musculus [3]): 48.8%; solubility [4]: 1.6 µM (≈ 0.762 µg/mL); Activity (Rattus norvegicus [5]): 40%; solubility [6]: < 1 µM; Activity (Rattus norvegicus [7]): 29%; Activity (Rattus norvegicus [8]): 80%; Activity (Rattus norvegicus [9]): 10%; Activity (Rattus norvegicus [10]): 23%; Activity (Rattus norvegicus [11]): 17%; Activity (Rattus norvegicus [12]): 18%; Activity (Mus musculus [13]): 30.8%; Activity (Rattus norvegicus [14]): 50%

**Q.** With `Cc1c(C(N)C(=O)OCCCO[N+](=O)[O-])cc(-c2ccc(S(C)(=O)=O)cc2)n1-c1ccc(F)cc1` (stereo unspecified) as the compound, how does the Activity (Mus musculus [15]) read?
**A.** 19%

**Q.** What about the Activity (Rattus norvegicus [1]) of the same compound?
**A.** 53%

**Q.** What about the Activity (Mus musculus [16]) of the same compound?
**A.** 36.2%

**Q.** What about the Activity (Rattus norvegicus [2]) of the same compound?
**A.** 44%

**Q.** And the inhibition [17]?
**A.** 0%

**Q.** And the solubility [4]?
**A.** 80 µM (≈ 40.4 µg/mL)

**Q.** And the Ratio IC50 (J774)?
**A.** > 12.2

**Q.** And the Activity (Rattus norvegicus [5])?
**A.** 45%

**Q.** What about the IC50 (Aorta) of the same compound?
**A.** 2.19 µM

**Q.** What about the solubility [6] of the same compound?
**A.** > 200 µM

**Q.** What about the Activity (Rattus norvegicus [7]) of the same compound?
**A.** 27%

**Q.** And the Activity (Rattus norvegicus [8])?
**A.** 70%

**Q.** What about the Activity (Rattus norvegicus [9]) of the same compound?
**A.** 15%

**Q.** And the Activity (Rattus norvegicus [10])?
**A.** 16%

**Q.** And the IC50 [18]?
**A.** > 10 µM

**Q.** What about the inhibition [19] of the same compound?
**A.** 95%

**Q.** What about the Activity (Rattus norvegicus [11]) of the same compound?
**A.** 15%

**Q.** What about the Activity (Rattus norvegicus [12]) of the same compound?
**A.** 25%

**Q.** What about the Activity (Mus musculus [20]) of the same compound?
**A.** 59.6%

**Q.** What about the Activity (Rattus norvegicus [14]) of the same compound?
**A.** 40%

**Q.** And the Activity (Mus musculus [21])?
**A.** 46.1%
